Assay results reported in ChEMBL document CHEMBL4043099, “Synthesis and biological activity of cyclolinopeptide A analogues modified with γ4-bis(homo-phenylalanine)” (Bioorg Med Chem, 2017).
Active and inactive are the calls of the source. No cut-off for these calls is given here.

Assays:
Jurkat [1] = test: Inhibition of apoptosis in human Jurkat cells assessed as caspase-3 expression relative to beta-actin at 10 ug/ml after 24 hrs by RT-PCR analysis; type: functional
In short: (§1)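 Jurkat cells (10^6/mL) exposed to 10 µg/mL peptide for 24 h (described as overnight in methods), with DMSO control. Total RNA extracted with TRIzol. Caspase-3, -8 and -9 transcripts measured by SYBR qPCR: 95 C for 5 min, then 35 cycles of 95 C for 30 s and 60 C for 45 s. Values given in arbitrary units relative to β-actin.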

Jurkat [2] = test: Induction of DNA fragmentation in human Jurkat cells at 10 ug/ml after 24 hrs by agarose gel electrophoresis; type: functional, cell-based
In short: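 Jurkat cells treated 24 h with 10 µg/mL peptide versus DMSO. About 2×10^6 cells lysed overnight at 37 C in Tris-HCl pH 8.5 with EDTA, 5% SDS and proteinase K. Lysates heat-inactivated, RNase-treated, DNA precipitated with isopropanol and ethanol-washed. Fragmentation assessed by gel electrophoresis.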

PBMC [3] = test: Immunosuppressive activity in human PBMC assessed as inhibition of PHA-induced proliferation after 4 days by MTT assay; type: functional, cell-based
In short: (§2)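 PBMC (2×10^5 cells/well) in supplemented RPMI-1640, stimulated with 5 µg/mL PHA, with peptide at 1, 10 or 100 µg/mL. DMSO dilutions as control; no-PHA wells as baseline. Proliferation read by MTT after 4 days of incubation. Data given as mean OD of quadruplicate wells ± SE.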

PBMC [4] = test: Anti-inflammatory activity in human PBMC assessed as inhibition of LPS-induced TNFalpha production at 10 ug/ml after overnight incubation by immunoassay; type: functional
In short: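 Diluted venous blood from a single donor (10× in RPMI-1640), 1 mL cultures, stimulated with 1 µg/mL LPS from E. coli O:111:B4. Peptides added at 1 and 10 µg/mL from DMSO stock (5 mg/200 µL) diluted in RPMI-1640. DMSO dilutions served as 100% controls. Overnight incubation, then supernatants frozen at -20 C and TNF-α measured by ELISA.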

PBMC [5] = test: Cytotoxicity against human PBMC assessed as reduction in cell viability at 10 ug/ml after 24 hrs by MTT assay; type: cell-based
In short: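 Single-donor PBMC isolated on LSM, resuspended in RPMI-1640 with 10% FCS, L-glutamine, pyruvate, 2-mercaptoethanol and antibiotics. Cells plated at 3×10^5 per well and cultured 24 h with peptide at 1, 10 or 100 µg/mL. Survival read by MTT and expressed as % viable cells versus matched DMSO controls.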

HT-29 = test: Cytotoxicity against human HT-29 cells at 25 ug/ml; type: functional, cell-based
A-431 = test: Cytotoxicity against human A431 cells at 25 ug/ml; type: functional, cell-based
Jurkat [6] = test: Inhibition of apoptosis in human Jurkat cells assessed as caspase-8 expression relative to beta-actin at 10 ug/ml after 24 hrs by RT-PCR analysis; type: functional; in short: as §1
Jurkat [7] = test: Inhibition of apoptosis in human Jurkat cells assessed as caspase-9 expression relative to beta actin at 10 ug/ml after 24 hrs by RT-PCR analysis; type: functional; in short: as §1
[8] = biological target: T1, Prostaglandin G/H synthase 1 (Ovis aries) (UniProt P05979); test: Inhibition of ovine COX-1 assessed as PGE2 formation at 1000 pg/ml (reference value: 981 ng/ml)
T1 sequence (whole entry): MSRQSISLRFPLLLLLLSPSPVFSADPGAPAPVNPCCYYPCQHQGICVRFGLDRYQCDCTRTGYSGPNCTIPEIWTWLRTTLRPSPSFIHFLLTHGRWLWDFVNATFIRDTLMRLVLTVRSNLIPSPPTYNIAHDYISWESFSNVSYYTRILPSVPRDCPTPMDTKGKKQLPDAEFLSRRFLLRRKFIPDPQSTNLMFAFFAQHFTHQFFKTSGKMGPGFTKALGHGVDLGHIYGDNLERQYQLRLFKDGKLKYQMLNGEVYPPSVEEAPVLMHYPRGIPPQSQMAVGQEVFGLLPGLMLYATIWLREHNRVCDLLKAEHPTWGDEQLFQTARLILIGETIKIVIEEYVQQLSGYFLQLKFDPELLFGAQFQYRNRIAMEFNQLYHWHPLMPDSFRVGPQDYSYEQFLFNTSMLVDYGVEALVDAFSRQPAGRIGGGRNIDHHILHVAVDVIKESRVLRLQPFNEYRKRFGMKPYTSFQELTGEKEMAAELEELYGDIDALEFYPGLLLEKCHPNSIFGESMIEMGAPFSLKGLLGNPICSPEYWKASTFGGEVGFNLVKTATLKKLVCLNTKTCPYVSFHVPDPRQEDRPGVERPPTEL

[9] = biological target: T2, Prostaglandin G/H synthase 2 (Homo sapiens) (UniProt P35354); test: Inhibition of human recombinant COX-2 assessed as PGE2 formation at 5000 pg/ml (reference value: 1072 ng/ml)
T2 sequence (whole entry): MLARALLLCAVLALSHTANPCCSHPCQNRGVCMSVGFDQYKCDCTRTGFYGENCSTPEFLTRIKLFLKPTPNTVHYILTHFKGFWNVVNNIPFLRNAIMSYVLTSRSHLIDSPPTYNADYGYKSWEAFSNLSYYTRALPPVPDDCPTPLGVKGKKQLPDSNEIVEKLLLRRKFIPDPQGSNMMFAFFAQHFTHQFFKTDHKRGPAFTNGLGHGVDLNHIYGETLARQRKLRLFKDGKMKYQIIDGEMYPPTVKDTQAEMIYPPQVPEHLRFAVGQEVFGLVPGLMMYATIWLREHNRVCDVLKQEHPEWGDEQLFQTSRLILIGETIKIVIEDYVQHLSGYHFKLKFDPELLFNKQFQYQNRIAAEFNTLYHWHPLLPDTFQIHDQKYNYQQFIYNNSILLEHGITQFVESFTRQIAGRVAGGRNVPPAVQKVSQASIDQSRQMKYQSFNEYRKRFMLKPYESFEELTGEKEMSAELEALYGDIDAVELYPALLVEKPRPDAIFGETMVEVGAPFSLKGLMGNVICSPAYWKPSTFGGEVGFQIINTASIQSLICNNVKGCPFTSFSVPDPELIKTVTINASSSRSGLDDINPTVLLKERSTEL

PBMC [10] = test: Immunosuppressive activity in human PBMC assessed as inhibition of PHA-induced cell proliferation at 10 ug/ml after 4 days by MTT assay; type: functional, cell-based; in short: as §2
[11] = biological target: T1, Prostaglandin G/H synthase 1 (Ovis aries); test: Inhibition of ovine COX-1 assessed as PGE2 formation at 100 pg/ml (reference value: 981 ng/ml)
[12] = biological target: T2, Prostaglandin G/H synthase 2 (Homo sapiens); test: Inhibition of human recombinant COX-2 assessed as PGE2 formation at 1000 pg/ml (reference value: 1072 ng/ml)
[13] = biological target: T2, Prostaglandin G/H synthase 2 (Homo sapiens); test: Inhibition of human recombinant COX-2 assessed as PGE2 formation at 100 pg/ml (reference value: 1072 ng/ml)

Activity [8]: 1030 ng/mL
Activity [9]: 1230 ng/mL
Activity [11]: 1110 ng/mL
Activity [12]: 1060 ng/mL
Activity [13]: 1180 ng/mL
SMILES: CC[C@H](C)[C@@H]1NC(=O)[C@H](CC(C)C)NC(=O)[C@H](Cc2ccccc2)NC(=O)CC[C@H](Cc2ccccc2)NC(=O)[C@@H]2CCCN2C(=O)[C@@H]2CCCN2C(=O)[C@H](C(C)C)NC(=O)[C@H](CC(C)C)NC(=O)[C@H]([C@@H](C)CC)NC1=O
fold change (FC) (Jurkat [1]): 0
Activity (Jurkat [2]): Active
Activity (PBMC [3]): Dose-dependent effect
inhibition (PBMC [4]): Active
Activity (PBMC [5]): Non-Toxic
Activity (HT-29): inactive
Activity (A-431): inactive
fold change (FC) (Jurkat [6]): 0.591
fold change (FC) (Jurkat [7]): 0.538
Activity (PBMC [10]): Active
